Results on 11 compounds are retold here after ChEMBL document CHEMBL2429734, “Expedient Synthesis of SMAMPs via Click Chemistry” (ACS Med Chem Lett, 2013).

Data set [1] relates to Staphylococcus aureus. As to the kind of experiment: Antibacterial activity against Staphylococcus aureus ATCC 27660 assessed as growth inhibition after 18 hrs by broth microdilution method in absence of 40% mouse serum. The settings on record: ATCC 27660, 18 h. In kind it is functional. An outline of the steps: (§1)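 MIC determined by Hancock's method for cationic antimicrobial peptides, a slight modification of the CLSI microbroth dilution method, run in medium without mouse serum. Strains were S. aureus ATCC 27660, E. coli ATCC 25922, E. faecalis ATCC 29212, P. aeruginosa ATCC 10145 and K. pneumoniae ATCC 13883.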

The subject of the next data set is Enterococcus faecalis. Briefly: Antibacterial activity against Enterococcus faecalis ATCC 29212 assessed as growth inhibition after 18 hrs by broth microdilution method in absence of 40% mouse serum. In kind it is functional. To be noted: ATCC 29212, 18 h. An outline of the steps:
as §1

The test system of data set [2] is Escherichia coli. Briefly: Antibacterial activity against Escherichia coli ATCC 25922 assessed as growth inhibition incubated for 30 mins prior to inoculation measured after 18 hrs by broth microdilution method in presence of 40% mouse serum. The data set is classed as functional. An outline of the steps:
(§2)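 Hancock-modified CLSI microbroth dilution MIC run in the presence of 40% mouse serum against S. aureus ATCC 27660 or E. coli ATCC 25922. 40% was the highest serum level used because bacterial growth was impaired at higher percentages.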

A further data set deals with Pseudomonas aeruginosa. As to the kind of experiment: Antibacterial activity against Pseudomonas aeruginosa ATCC 10145 assessed as growth inhibition after 18 hrs by broth microdilution method in absence of 40% mouse serum. The data set is classed as functional. The settings on record: ATCC 10145, 18 h. An outline of the steps:
as §1

For data set [3], the system named is Staphylococcus aureus. Briefly: Antibacterial activity against Staphylococcus aureus ATCC 27660 assessed as growth inhibition incubated for 30 mins prior to inoculation measured after 18 hrs by broth microdilution method in presence of 40% mouse serum. In kind it is functional. An outline of the steps: as §2
In the next data set the test system is Klebsiella pneumoniae. Briefly: Antibacterial activity against Klebsiella pneumoniae ATCC 13883 assessed as growth inhibition after 18 hrs by broth microdilution method in absence of 40% mouse serum. The data set is classed as functional. To be noted: ATCC 13883, 18 h. An outline of the steps: as §1
The subject of data set [4] is Escherichia coli. Briefly: Antibacterial activity against Escherichia coli ATCC 25922 assessed as growth inhibition after 18 hrs by broth microdilution method in absence of 40% mouse serum. The data set is classed as functional. To be noted: ATCC 25922, 18 h. An outline of the steps: as §1
Data set [5] can be described thus: Hemolytic activity in human RBC assessed as release of hamoglobin after 1 hr. In kind it is ADME, cell-based, Erythrocyte. To be noted: for HC50 at 1 h: human red blood cells. Summed up:
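Lysis of human erythrocytes measured. HC50 was taken as the lowest concentration causing 50% lysis of the red blood cells.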

The nature of data set [6]: Ratio of compound HC50 to pexiganan HC50 for human RBC. The data set is classed as ADME, cell-based. The settings on record: erythrocyte.
Data set [7] can be described thus: Selectivity ratio of HC50 for human RBC to MIC for Escherichia coli ATCC 25922. The data set is classed as functional.
Data set [8] in a line: Selectivity ratio of HC50 for human RBC to MIC for Staphylococcus aureus ATCC 27660. The data set is classed as functional.

Turning to `NCCCOc1cccc(-n2cc(-c3cccc(-c4cn(-c5cccc(OCCCN)c5)nn4)c3)nn2)c1.O=C(O)C(F)(F)F.O=C(O)C(F)(F)F`, the MIC in the data set with Staphylococcus aureus [1] is 50 µg/mL; in the data set with Enterococcus faecalis, 25 µg/mL; in the data set with Escherichia coli [2], 25 µg/mL; in the data set on Pseudomonas aeruginosa it was 25 µg/mL; with Staphylococcus aureus [3] it was 12.5 µg/mL; in the data set on Klebsiella pneumoniae it was over 50 µg/mL. Moreover, the minimal inhibitory concentration (MIC) in the data set on Escherichia coli [4] worked out at 25 µg/mL.
Turning to `NCCCOc1cc(C#Cc2ccc3ccc(C#Cc4cc(OCCCN)cc(OCCCN)c4)cc3c2)cc(OCCCN)c1.O=C(O)C(F)(F)F.O=C(O)C(F)(F)F.O=C(O)C(F)(F)F.O=C(O)C(F)(F)F`, the MIC in the data set on Escherichia coli [2] turned out to be 12.5 µg/mL; in the data set with Staphylococcus aureus [3], 3.13 µg/mL. Besides, in [5], the HC50 at 1 h was 3.4 µg/mL.
Consider `NCCCOc1cc(-n2cc(-c3ccc4ccc(-c5cn(-c6cc(OCCCN)c(OCCCN)c(OCCCN)c6)nn5)cc4c3)nn2)cc(OCCCN)c1OCCCN.O=C(O)C(F)(F)F.O=C(O)C(F)(F)F.O=C(O)C(F)(F)F.O=C(O)C(F)(F)F.O=C(O)C(F)(F)F.O=C(O)C(F)(F)F`, for which the MIC was 12.5 µg/mL in the data set on Staphylococcus aureus [1]; 50 µg/mL in the data set on Enterococcus faecalis; 25 µg/mL with Escherichia coli [2]; 12.5 µg/mL in the data set with Pseudomonas aeruginosa; 0.19 µg/mL in the data set on Staphylococcus aureus [3]; over 50 µg/mL in the data set with Klebsiella pneumoniae. The MIC in the data set with Escherichia coli [4] amounted to 25 µg/mL. In addition, the HC50 at 1 h in [5] was determined as 828 µg/mL.
For `NCCCOc1cccc(-n2cc(-c3ccc4ccc(-c5cn(-c6cccc(OCCCN)c6)nn5)cc4c3)nn2)c1.O=C(O)C(F)(F)F.O=C(O)C(F)(F)F`, the MIC was over 50 µg/mL with Staphylococcus aureus [1]; 50 µg/mL in the data set with Enterococcus faecalis; over 50 µg/mL with Escherichia coli [2]; over 50 µg/mL with Pseudomonas aeruginosa; 12.5 µg/mL in the data set with Staphylococcus aureus [3]; over 50 µg/mL with Klebsiella pneumoniae. The MIC in the data set with Escherichia coli [4] was over 50 µg/mL.
As to `NCCCOc1cc(OCCCN)cc(-n2cc(-c3ccc4c(ccc5cc(-c6cn(-c7cc(OCCCN)cc(OCCCN)c7)nn6)ccc54)c3)nn2)c1.O=C(O)C(F)(F)F.O=C(O)C(F)(F)F.O=C(O)C(F)(F)F.O=C(O)C(F)(F)F`, the minimal inhibitory concentration (MIC) in the data set on Staphylococcus aureus [1] is 25 µg/mL; with Enterococcus faecalis it was 50 µg/mL; in the data set on Escherichia coli [2], 12.5 µg/mL; in the data set with Pseudomonas aeruginosa, 25 µg/mL; in the data set on Staphylococcus aureus [3], 0.39 µg/mL; with Klebsiella pneumoniae it was over 50 µg/mL. Moreover, in the data set with Escherichia coli [4], the minimal inhibitory concentration (MIC) was over 50 µg/mL. The 50% haemolytic concentration (HC50) at 1 h in [5] worked out at 109 µg/mL.
Regarding PEXIGANAN ACETATE, the concentration for 50% haemolysis (HC50) in data set [5] (erythrocyte, 1 h) was determined as 120 µg/mL.
In the case of `NCCCOc1ccc(-n2cc(-c3ccc4ccc(-c5cn(-c6cc(OCCCN)c(OCCCN)c(OCCCN)c6)nn5)cc4c3)nn2)cc1OCCCN.O=C(O)C(F)(F)F.O=C(O)C(F)(F)F.O=C(O)C(F)(F)F.O=C(O)C(F)(F)F.O=C(O)C(F)(F)F`, the MIC is 12.5 µg/mL in the data set with Staphylococcus aureus [1]; 25 µg/mL with Enterococcus faecalis; 25 µg/mL with Escherichia coli [2]; 50 µg/mL with Pseudomonas aeruginosa; 0.39 µg/mL in the data set on Staphylococcus aureus [3]; over 50 µg/mL with Klebsiella pneumoniae. The MIC in the data set on Escherichia coli [4] is 50 µg/mL. Further, the 50% haemolytic concentration (HC50) at 1 h in [5] worked out at 94 µg/mL.
Take `NCCCOc1cc(OCCCN)cc(-n2cc(-c3ccc4ccc(-c5cn(-c6cc(OCCCN)cc(OCCCN)c6)nn5)cc4c3)nn2)c1.O=C(O)C(F)(F)F.O=C(O)C(F)(F)F.O=C(O)C(F)(F)F.O=C(O)C(F)(F)F`: the MIC was 12.5 µg/mL in the data set on Staphylococcus aureus [1]; 25 µg/mL with Enterococcus faecalis; 6.25 µg/mL with Escherichia coli [2]; over 50 µg/mL in the data set with Pseudomonas aeruginosa; 0.39 µg/mL in the data set with Staphylococcus aureus [3]; 50 µg/mL in the data set on Klebsiella pneumoniae. Moreover, in the data set with Escherichia coli [4], the MIC is over 50 µg/mL. In addition, the concentration for 50% haemolysis (HC50) at 1 h in [5] came out at 693 µg/mL.
`NCCCOc1ccc(-n2cc(-c3ccc4ccc(-c5cn(-c6ccc(OCCCN)c(OCCCN)c6)nn5)cc4c3)nn2)cc1OCCCN.O=C(O)C(F)(F)F.O=C(O)C(F)(F)F.O=C(O)C(F)(F)F.O=C(O)C(F)(F)F`: the minimum inhibitory concentration (MIC) with Staphylococcus aureus [1] was 25 µg/mL; in the data set with Enterococcus faecalis it was 25 µg/mL; with Escherichia coli [2] it was 3.13 µg/mL; in the data set with Pseudomonas aeruginosa it was 50 µg/mL; with Staphylococcus aureus [3], 0.19 µg/mL; in the data set with Klebsiella pneumoniae it was 50 µg/mL. The minimum inhibitory concentration (MIC) in the data set with Escherichia coli [4] is over 50 µg/mL. Further, the concentration for 50% haemolysis (HC50) at 1 h in [5] was 81 µg/mL.
`NCCCOc1ccc(-n2cc(-c3cccc(-c4cn(-c5ccc(OCCCN)c(OCCCN)c5)nn4)c3)nn2)cc1OCCCN.O=C(O)C(F)(F)F.O=C(O)C(F)(F)F.O=C(O)C(F)(F)F.O=C(O)C(F)(F)F`: the minimal inhibitory concentration (MIC) in the data set with Staphylococcus aureus [1] is 12.5 µg/mL; in the data set on Escherichia coli [2] it was 6.25 µg/mL; in the data set on Pseudomonas aeruginosa, 50 µg/mL; in the data set on Staphylococcus aureus [3] it was 0.39 µg/mL; with Klebsiella pneumoniae, over 50 µg/mL; in the data set with Escherichia coli [4], over 50 µg/mL. In addition, in data set [6], the Ratio is 10. In data set [5], the HC50 at 1 h was over 1000 µg/mL. For the same compound, the Selectivity ratio was over 160 in [7] and over 2500 in data set [8].
As for `NCCCOc1cc(OCCCN)cc(-c2ccc3ccc(-c4cc(OCCCN)cc(OCCCN)c4)cc3c2)c1.O=C(O)C(F)(F)F.O=C(O)C(F)(F)F.O=C(O)C(F)(F)F.O=C(O)C(F)(F)F`, the MIC with Escherichia coli [2] was found to be 25 µg/mL; in the data set on Staphylococcus aureus [3], 1.56 µg/mL. For the same compound, in data set [5], the 50% haemolytic concentration (HC50) at 1 h worked out at 194 µg/mL.
